In ChEMBL document CHEMBL1833930, “Synthesis and biological activities of triazole derivatives as inhibitors of InhA and antituberculosis agents” (2011):
≈ marks a conversion by molar mass, not a printed value.

Legend:
[1] = test system: Mycobacterium tuberculosis; test: Antimycobacterial activity against Mycobacterium tuberculosis H37Rv by twofold dilution method; type: functional
How it was run: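 Single colony inoculated into complete Middlebrook 7H9 and grown at 37 °C to exponential phase (~10⁸ CFU/mL, OD600 0.8–1.0). Diluted to ~10⁷ CFU/mL, then streaked onto plates with two-fold serial compound dilutions. MIC was the lowest concentration inhibiting growth. Three independent repeats.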

[2] = biological target: T1, Enoyl-[acyl-carrier-protein] reductase [NADH] (Mycobacterium tuberculosis) (UniProt P9WGR1); test: Inhibition of Mycobacterium tuberculosis InhA expressed in Escherichia coli BL21 using trans-2-dodecenoyl-Coenzyme A as substrate at 50 uM by spectrophotometry
T1 sequence (whole entry): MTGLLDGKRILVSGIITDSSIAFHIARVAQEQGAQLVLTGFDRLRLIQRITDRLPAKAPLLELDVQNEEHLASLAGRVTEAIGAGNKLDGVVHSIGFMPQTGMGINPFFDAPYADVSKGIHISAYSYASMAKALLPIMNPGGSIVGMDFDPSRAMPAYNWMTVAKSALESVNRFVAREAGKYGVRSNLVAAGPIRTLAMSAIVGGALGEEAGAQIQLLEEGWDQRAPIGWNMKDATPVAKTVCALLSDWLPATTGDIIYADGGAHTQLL
How it was run: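 Recombinant M. tuberculosis InhA was expressed in E. coli with 1 mM IPTG overnight at 20 °C. It was purified on Ni-NTA and desalted into 30 mM PIPES pH 6.8, 150 mM NaCl. Reactions ran in buffer at pH 6.8 with 150 mM NaCl. Controls were run identically without inhibitor.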

| SMILES | MIC [1] [µM] | inhibition [2] [%] |
| --- | --- | --- |
| O=C(Cc1ccccc1)c1cn(CC2CCCCC2)nn1 | 88.2 (≈ 25 µg/mL) | 12 |
| c1ccc(Cn2cc(-c3ccccc3)nn2)cc1 | > 425 | – |
| CCCCCCCCn1cc(C(=O)Cc2ccccc2)nn1 | 83.5 (≈ 25 µg/mL) | 25 |
| c1ccc(CCc2cn(CC3CCCCC3)nn2)cc1 | 186 (≈ 50 µg/mL) | – |
| Cc1cc(C)cc(Cn2cc(C(=O)Cc3ccccc3)nn2)c1 | > 327 | 10 |
| O=C(Cc1ccc(Cl)cc1Cl)c1cn(Cc2ccccc2)nn1 | 289 (≈ 100 µg/mL) | – |
| O=C(Cc1ccccc1)c1cn(Cc2ccccc2)nn1 | 361 (≈ 100 µg/mL) | 13 |
| O=C(Cc1ccccc1)c1cn(Cc2ccc([N+](=O)[O-])cc2)nn1 | 310 (≈ 100 µg/mL) | – |
| CCCCCCCCCn1cc(CCc2ccccc2)nn1 | 16.7 (≈ 5 µg/mL) | 58 |
| CCCCCCCCn1cc(CCc2ccccc2)nn1 | 35 (≈ 9.99 µg/mL) | 46 |
| CCCCCCCCn1cc(C(O)Cc2ccc(Cl)cc2Cl)nn1 (racemic) | 67.5 (≈ 25 µg/mL) | – |
| COc1cccc(Cn2cc(C(=O)Cc3ccc(Cl)cc3Cl)nn2)c1 | 13.3 (≈ 5 µg/mL) | – |
| COc1cc(Cn2cc(C(=O)Cc3ccccc3)nn2)cc(OC)c1 | > 296 | – |
| Cc1cc(C)cc(Cn2cc(CCc3ccccc3)nn2)c1 | 34.3 (≈ 9.99 µg/mL) | 11 |
| O=C(Cc1ccc(Cl)cc1Cl)c1cn(Cc2ccc([N+](=O)[O-])cc2)nn1 | 256 (≈ 100 µg/mL) | – |
| Cc1cc(C)cc(Cn2cc(C(=O)Cc3ccc(Cl)cc3Cl)nn2)c1 | 267 (≈ 100 µg/mL) | – |
| COc1cccc(Cn2cc(C(=O)Cc3ccccc3)nn2)c1 | 81.3 (≈ 25 µg/mL) | 10 |
| c1ccc(Cc2cn(Cc3ccccc3)nn2)cc1 | 201 (≈ 50 µg/mL) | – |
| CCCCCCCCn1cc(C(=O)Cc2ccc(Cl)cc2Cl)nn1 | 27.2 (≈ 10 µg/mL) | – |
| Oc1cc(Cl)ccc1Oc1ccc(Cl)cc1Cl [TRICLOSAN] | 34.5 (≈ 9.99 µg/mL) | – |
| COc1cc(Cn2cc(C(=O)Cc3ccc(Cl)cc3Cl)nn2)cc(OC)c1 | 246 (≈ 100 µg/mL) | – |
| CCCCCCCCCCCCn1cc(CCc2ccccc2)nn1 | ≤ 5.9 | 40 |
| CCCCCCCCn1cc(C(O)Cc2ccccc2)nn1 (racemic) | 33.2 (≈ 10 µg/mL) | – |
| c1ccc(CCc2cn(Cc3ccccc3)nn2)cc1 | 94.9 (≈ 25 µg/mL) | 15 |
